Laboratory results published in the EternaBench riboswitch data.

Test system: MS2 coat protein
Assay: apparent Kd, MS2 coat protein; higher = weaker binding; RNA-MaP array; FMN 200 µM where present
Procedure, shortened: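 SNAP-549-labelled MS2 coat protein, doubled from 0.7 or 1.5 nM to 3 µM, was titrated over designs transcribed by stalled E. coli RNA polymerase on Illumina sequencing-chip clusters. Titrations were run without and then with constant ligand in 100 mM Tris-HCl pH 7.5, 80 mM KCl, 4 mM MgCl2, BSA, DTT, yeast tRNA and Tween-20. The apparent Kd is the median of filtered per-cluster fits to green signal normalised to red-channel RNA signal and control-cluster median Fmax.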

[1] = designed as: OFF switch for flavin mononucleotide, no ligand
[2] = ligand present: flavin mononucleotide, designed as: OFF switch for flavin mononucleotide
[3] = designed as: ON switch for flavin mononucleotide, no ligand
[4] = ligand present: flavin mononucleotide, designed as: ON switch for flavin mononucleotide

Sequence | apparent Kd [1] | apparent Kd [2] | apparent Kd [3] | apparent Kd [4]
UUUGCAACAUGAGGAUCACCCAUGUAGGAUAUCGCUAUUGUAAUCAUGAAACAUGAUUACAAUAGCGAGAAGGACAUAUGCGGG | 44.4 nM | 35 nM |  | 
ACGCACGGAGGAUAUACAUGAGGAUCACCCAUGUCGGUGUAUUUUCGGCCAAAAUUUUGUAGAAGGCUGUCGUG | 222 nM | 526 nM |  | 
GCUUCCGCAUGAGGAUAUUGUUAAGGGACGGGACCUCAUGACCCACAUGAGGAUCACCCAUGUGGCGAGAAGGCGUGUAGAGCG | 10.1 nM | 32.7 nM |  | 
UACAGCUUGACAGGAUAUACAUCACUGCGAAAGCAGUGUAUCUUAAUAACAUGAGGAUCACCCAUGUAGAAGGGUCGAGCUGUA | 19.8 nM | 35.9 nM |  | 
GCCGAAUGAACAUGAGGAUCACCCAUGUACAGGAAACUGAAUGAGGAUAUCCAUAGCAAAGCUAUGGAGAAGGCAUGGGUCGGC |  |  | 465 nM | 99.7 nM
UGGUACUAGGGAGGAUAUGGGAAGAUACAUGAGGAUCACCCAUGUUUAAGUAUGCCGAGAGGCAACUAGAAGGCCCUAGUACCU |  |  | 1440 nM | 116 nM
AAGUUGGUAGGAUAUACGUGCAAUUGGUGUGUCCGGAAAAAACAUGAGGAUCACCCAUGUAGAAGGACCAAAAA | 49.3 nM | 57.5 nM |  | 
UGUGCGUAUGUGAGGAUAUGCUGGUCCUUGGAUCAGCAGAAGGCACAUGAGGAUCACCCAUGUGGUGUCGUACG | 114 nM | 185 nM |  | 
CUGGAAGUCACAGGAUAUCCGGACACAUGUCCAGGAGAAGGGUGAGUAGUUUCACAUGAGGAUCACCCAUGUGGCGGUUCCAGA |  |  | 264 nM | 21.2 nM
ACUGACAUGAGGAUCACCCAUGUCUUGAAUAGGUCAAAUUCACAGGAUAUGCACGAGGACAGAGUGCAGAAGGGUGAUGCAAUG |  |  | 47.7 nM | 11.7 nM
UCUCAGUCAGGAUAUCGUUAAUUUAAUUGUUUGUAUUAGUUCGAGAAGGGACAUGAGGAUCACCCAUGUACUCA | 34 nM | 94.6 nM |  | 
GUCAGCUCGUGAGGAUAUACAACACUGCUUCGGCAUUGUAUUAAGAUCACAUGAGGAUCACCCAUGUAGAAGGCACGAGCUGAU | 9.1 nM | 109 nM |  | 
GCAUGCUAUGUCAGGAUAUACCUGUGGAUACAUAGGUAGAAGGGACAUGAGGAUCACCCAUGUCCUAAUCAUGC | 12.8 nM | 14.9 nM |  | 
UUAAUGUGAGGAUAUGGUAAAGAUAAGAUGAUGAAAGAACUCCAGAAGGCACAUGAGGAUCACCCAUGUAGAUG | 39.5 nM | 86.6 nM |  | 
UUUUUGUGAGGAUAUUAGUAGUAAAUGAAUAAAAUUAUUACUGAGAAGGCACAUGAGGAUCACCCAUGUUCCUU | 15.1 nM | 71.8 nM |  | 
AAUGUGUGUCGAGGAUAUAUAACAUGACAACAAACACAUACAUGAGGAUCACCCAUGUCCCAUGUAUAGAAGGCGAUAUAUAUA |  |  | 310 nM | 1120 nM
GAACAUGUCCGAGGAUAUCUGAGAUCAUUUUCAAGAGAAGGCGGACAUGAGGAUCACCCAUGUCUCUCCUCAUCAACUCCAAAU | 6.95 nM | 38.5 nM |  | 
UGUUUGUGACAGAAGGGCAUUUACAUGAGGAUCACCCAUGUUCAUCAUUGCAGGAUAUGUAUUUCAUGAGGAUCACCUAUGCUC |  |  | 201 nM | 71.1 nM
UUACUCAUGUAAGGAUAUGUAGCCGUUUCGGCUGCAGAAGGUACUAUAAUACAUGAGGAUCACCCAUGUCUAUAAAAUAAAGAC |  |  | 34.6 nM | 25.6 nM

Sequence | apparent Kd [1] | apparent Kd [2] | apparent Kd [3] | apparent Kd [4]
AGCUGUGGCAGAGGAUAUACUCCUAAAAUCCAUUGCAAAUAGCGAUGGACAUGAGGAUCACCCAUGUAGAAGGCUGUCUCAGCA | 57.2 nM | 649 nM |  | 
GUAGGCGACCAGAAGGGUGACAUGAGGAUCACCCAUGUAGGUGUGUUCCCGCUUAGGAGCCACCCACAGGAUAUGGUUGGUUAG |  |  | 27.6 nM | 23.9 nM
AACCAGUUGGUAGGAUAUGGUGCAGUGCCCGUACCAGAAGGACCAACAUGAGGAUCACCCAUGUUGGAAAGUCAACAUUAAUGA | 6.32 nM | 11.8 nM |  | 
GGAUAGGACAGAGGAUAUACUUGCUAGAGAUACUAGCAAAAUUUCCUCACAUGAGGAUCACCCAUGUAGAAGGCUGUCCUAUCG | 6.95 nM | 54.5 nM |  | 
AAAAAACAUGAGGAUCACCCAUGUGAGGAUAUGCUAAAAAAAAAAAAAAAAAAAAAAUGCAGAAGGUACAAAAA | 75.9 nM | 72.8 nM |  | 
AACUUGUCAGGAUAUCUUACAUUUGCAUCUUAGUUACCAUUGGAGAAGGGACAUGAGGAUCACCCAUGUUUGGU | 37.1 nM | 32.2 nM |  | 
GAAAAACAUGAGGAUCACCCAUGUGAGAAUAUGGGAGGAUAUUCAAAGACGAAAGUCAAAGAAGAAGGCCUAAAAG |  |  | 153 nM | 37.4 nM
GCCGAUUAAGUGAGGAUAUACCUAUGGAUACAUAGGUAGAAGGCACAUGAGGAUCACCCAUGUUCCUCAUCGGC | 16.8 nM | 132 nM |  | 
AUAUUGUGAGGAUAUCCAAUAUAUGACAUGAGGAUCACCCAUGUUUCCACUCGUACCUCCGGAGAAGGCACAUUUU | 27 nM | 24 nM |  | 
UCGUGAGGGACAGGAUAUGGACAUGAGGAUCACCCAUGUACAUGGGAAUAUAUACUGAAUUUAUACUAGAAGGGUUACAUAAAU | 21.6 nM | 16.1 nM |  | 
GUGGUUGUCGUAGGAUAUGUAGGAUAUUCCUACAUGAGGAUCACCCAUGUUCGCAUGGAAGAAUGACAGAAGGACGAUGACCAU |  |  | 330 nM | 82.6 nM
AAUUUACAUGAGGAUCACCCAUGUGAGGAUAUGAUACUAUGUACUUCGGUACAUAGUAUCAGAAGGCAUGUGGA | 129 nM | 37.1 nM |  | 
AUCAUGAGAGGAUAUACAUGAGGAUCACCCAUGUGGUCAUCUCCACGGGCUCAAUUACGUAGAAGGCUCAUUUG | 18 nM | 66.2 nM |  | 
CUCAUGUGAGGAUAUCAGUAGUAAAAAAAUAAAAUUACUACUGAGAAGGCACAUGAGGAUCACCCAUGUGCAAA | 95.9 nM | 105 nM |  | 
CGGAUUAUGUGAGGAUAUAAUCGUUUCCAUUGAUUAGAAGGCACAUGAGGAUCACCCAUGUGGCAUGUAAAGCCAUGUGACGCG | 108 nM | 109 nM |  | 
CCUCGCCCUCUUGCACAUGAGGAUCACCCAUGUUUUACGUACUAGGAUAUAGCUAUGUUCAAUCGUUAGAAGGAGUUCAUGGAU | 110 nM | 105 nM |  | 
GCAGGAUAAGUGAGGAUAUACCUCUGGAUACAGAGGUAGAAGGCACAUGAGGAUCACCCAUGUUACUCACCUGC | 11.9 nM | 33.8 nM |  | 
GCGUAUUUAAUAUUUAUAUAAUUGUCAGAAGGUGAAAAGACGACAUGAGGAUCACCCAUGUAAUUCAAGGAUAUGAUUAAGCGC |  |  | 30.7 nM | 15.8 nM
AAAAAACAUGAGGAUCACCCAUGUCAGGAUAUGAAAAAAAAAAAAAAAAAAAAAAAAAUCAGAAGGGACAAAAA | 66.4 nM | 36.1 nM |  | 

Sequence | apparent Kd [1] | apparent Kd [2] | apparent Kd [3] | apparent Kd [4]
CCGAGAAGGAGAGGAUAUGGACAUGAGGAUCACCCAUGUACAUGGGAAUAUAUACUGAAUUUUUACUAGAAGGCUUACAUAAAU | 17.8 nM | 14 nM |  | 
UCAUUGUAAGGAUAUAAAAGCUCGCGGAAUUGCACGGGUUGUUAGAAGGUACAUGAGGAUCACCCAUGUUCCUA | 17.1 nM | 22.1 nM |  | 
UCGCUGCGAGGAUAUACAUGAGGAUCACCCAUGUGCGGGUCCGGGUCUUCGUCCAUUGGUAGAAGGCGCAGUGA | 45.3 nM | 554 nM |  | 
UGUCGGAGCAGAGGAUAUUACAUGAGGAUCACCCAUGUAUGAAACAAUAGCUGGAAACAGCAAUGUAAGAAGGCUGCUCCGACA | 5.94 nM | 11.3 nM |  | 
AUCGUGCUAGGAUAUACAGACGGGUGUAGACGUGCAGGCAAACAUGAGGAUCACCCAUGUAGAAGGAGUAGUUA | 159 nM | 88.8 nM |  | 
GGAGACCUCACAGGAUAUGCUGGACUUUGUCCAGCAGAAGGGUGAAAACAUGAGGAUCACCCAUGUAUGGUCUCCAAAUUUAAG |  |  | 190 nM | 15.3 nM
UUCUUACGAGGAUAUCGAUGGUGGAACAUGAGGAUCACCCAUGUAUGAGAUAUUGUAUUUCGAGAAGGCGUUCAGU | 55.2 nM | 36.2 nM |  | 
CCAUGCGGAUGAGGAUAUUCAUCCAUGAGGAUAGAAGAAGGCGUACAUGAGGAUCACCCAUGUAUACACAUGAGGAUCCCUUAC | 462 nM | 420 nM |  | 
CAUUAAUUCAUUAUAGUAAUUAUACAGGAUAUGUAACAUGAGGAUCACCCAUGUAUUCUUGGUUAACAGAAGGGUAUUACUUGU | 17.5 nM | 27.6 nM |  | 
AAUAUAAGAGCUGGAAAUAACUCAACAUGAGGAUCACCCAUGUAGGAUAUCAGCACGAUAAGUGCUGAGAAGGACAUCCAGCUC | 14.4 nM | 14.6 nM |  | 
AGUGUCAUCGAGAAGGCCUCAACAUGAGGAUCACCCAUGUUGUAAAAUGGGAGGAUAUCGAUGAUACAGCUACGUUUCGUAGCA |  |  | 11.3 nM | 4.88 nM
GUUAUUUAUGUAGGAUAUGCGAGGCGAGCCUAAGCAGAAGGACAUGAGGAUCACCCAUGUAUUGCGGUUUGUGUUCAGAUCGCU | 27.3 nM | 84.9 nM |  | 
AGCUGGUGACAGCAAGAAACUUCACAUGAGGAUCACCCAUGUAGAAGGCUGUACGGUUACCGUACAGAGGAUAUACAUGAAAAG | 9.49 nM | 26.8 nM |  | 
UAGAUGGGAGGAUAUACGUAGAUGCAGGUUCGUGUGGUGCUACAUGAGGAUCACCCAUGUAGAAGGCCCGUCUU | 14.8 nM | 48.9 nM |  | 
AUCAAGUGAGGAUAUGAUAAUACAACAAACAAACAUCUACAUCAGAAGGCACAUGAGGAUCACCCAUGUUAAUC | 22.7 nM | 27.1 nM |  | 
UAAAAGUGAGGAUAUACAUUAAGGUAAGUCCGGAUGCGAAGACAUGAGGAUCACCCAUGUAGAAGGCACACAAA | 32.1 nM | 146 nM |  | 
AGCUAGUCAGGAUAUACGCGAACGAACGAAGCAGUGAAGGGACAUGAGGAUCACCCAUGUAGAAGGGACUAGCA | 27.1 nM | 53.7 nM |  | 
UAUUUAAUCAUAGGAUAUAGUGUGUAAUUUGGACUAGAAGGAUGAAACAUGAGGAUCACCCAUGUGGUAAAUGGGAUACAUUCC |  |  | 73.5 nM | 94.5 nM
